Test results taken from ChEMBL document CHEMBL2384906, “Biological activity, design, synthesis and structure activity relationship of some novel derivatives of curcumin containing sulfonamides” (Eur J Med Chem, 2013).
Values after ≈ are worked out from the molar mass of the structure shown. Active and inactive are the calls of the source. No cut-off for these calls is given here.

Tests used:
[1] = system: Escherichia coli; test: Antimicrobial activity against Escherichia coli ATCC 35218 assessed as diameter of inhibition zone at 80 uM after 24 hrs by Kirby -Baur disc diffusion method; assay type: functional; conditions: ATCC 35218, 24 h, read-out: DIZ
Procedure, shortened: (§1)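 Kirby-Bauer disc diffusion was used. Acetone stocks (160 µM) were serially doubled down to 80, 40 and 20 µM. 4 µL of each went onto 5 mm sterile paper discs, which were dried 30 min at 50 °C. Inoculum was 1.5 × 10⁸ CFU/mL diluted to 3 × 10² CFU/mL, and 50 µL was spread on Mueller-Hinton agar. After 24 h at 37 °C the inhibition-zone diameter was measured. Ciprofloxacin served as positive control.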

[2] = system: Salmonella typhi; test: Antimicrobial activity against Salmonella typhi ATCC 23564 assessed as diameter of inhibition zone at 80 uM after 24 hrs by Kirby -Baur disc diffusion method; assay type: functional, Salmonella enterica subsp. enterica serovar Typhi; conditions: Salmonella enterica, ATCC 23564, 24 h; read-out: DIZ
[3] = system: Staphylococcus aureus; test: Antimicrobial activity against Staphylococcus aureus ATCC 11632 after 24 hrs by broth micro serial dilution method; assay type: functional; conditions: ATCC 11632, 24 h
Procedure, shortened: (§2)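 This was broth microdilution in autoclaved Mueller-Hinton broth. 150 µL of compound per well was serially diluted […], and 50 µL of test organism was added. Plates were incubated 24 h at 37 °C and optical density was read.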

[4] = system: Staphylococcus aureus; test: Antimicrobial activity against Staphylococcus aureus ATCC 11632 assessed as diameter of inhibition zone at 40 uM after 24 hrs by Kirby -Baur disc diffusion method; assay type: functional; procedure, shortened: as §1
[5] = system: Escherichia coli; test: Antimicrobial activity against Escherichia coli ATCC 35218 assessed as diameter of inhibition zone at 20 uM after 24 hrs by Kirby -Baur disc diffusion method; assay type: functional; conditions: ATCC 35218, 24 h, read-out: DIZ; procedure, shortened: as §1
[6] = system: Escherichia coli; test: Antimicrobial activity against Escherichia coli ATCC 35218 after 24 hrs by broth micro serial dilution method; assay type: functional; conditions: ATCC 35218, 24 h; procedure, shortened: as §2
[7] = system: Staphylococcus aureus; test: Antimicrobial activity against Staphylococcus aureus ATCC 11632 assessed as diameter of inhibition zone at 20 uM after 24 hrs by Kirby -Baur disc diffusion method; assay type: functional; procedure, shortened: as §1
[8] = system: Salmonella typhi; test: Antimicrobial activity against Salmonella typhi ATCC 23564 assessed as diameter of inhibition zone at 20 uM after 24 hrs by Kirby -Baur disc diffusion method; assay type: functional, Salmonella enterica subsp. enterica serovar Typhi
[9] = system: Pseudomonas aeruginosa; test: Antimicrobial activity against Pseudomonas aeruginosa ATCC 15499 after 24 hrs by broth micro serial dilution method; assay type: functional; conditions: ATCC 15499, 24 h; procedure, shortened: as §2
[10] = system: Salmonella typhi; test: Antimicrobial activity against Salmonella typhi ATCC 23564 after 24 hrs by broth micro serial dilution method; assay type: functional, Salmonella enterica subsp. enterica serovar Typhi; conditions: Salmonella enterica, ATCC 23564, 24 h
[11] = system: Staphylococcus aureus; test: Antimicrobial activity against Staphylococcus aureus ATCC 11632 assessed as diameter of inhibition zone at 80 uM after 24 hrs by Kirby -Baur disc diffusion method; assay type: functional; conditions: ATCC 11632, 24 h, read-out: DIZ; procedure, shortened: as §1
[12] = system: Bacillus cereus; test: Antimicrobial activity against Bacillus cereus MTCC 7350 assessed as diameter of inhibition zone at 40 uM after 24 hrs by Kirby -Baur disc diffusion method; assay type: functional; procedure, shortened: as §1
[13] = system: Bacillus cereus; test: Antimicrobial activity against Bacillus cereus MTCC 7350 assessed as diameter of inhibition zone at 20 uM after 24 hrs by Kirby -Baur disc diffusion method; assay type: functional; procedure, shortened: as §1
[14] = system: Bacillus cereus; test: Antimicrobial activity against Bacillus cereus MTCC 7350 assessed as diameter of inhibition zone at 80 uM after 24 hrs by Kirby -Baur disc diffusion method; assay type: functional; conditions: MTCC 7350, 24 h, read-out: DIZ; procedure, shortened: as §1
[15] = system: Pseudomonas aeruginosa; test: Antimicrobial activity against Pseudomonas aeruginosa ATCC 15499 assessed as diameter of inhibition zone at 20 uM after 24 hrs by Kirby -Baur disc diffusion method; assay type: functional; procedure, shortened: as §1
[16] = system: Salmonella typhi; test: Antimicrobial activity against Salmonella typhi ATCC 23564 assessed as diameter of inhibition zone at 40 uM after 24 hrs by Kirby -Baur disc diffusion method; assay type: functional, Salmonella enterica subsp. enterica serovar Typhi
[17] = system: Pseudomonas aeruginosa; test: Antimicrobial activity against Pseudomonas aeruginosa ATCC 15499 assessed as diameter of inhibition zone at 80 uM after 24 hrs by Kirby -Baur disc diffusion method; assay type: functional; conditions: ATCC 15499, 24 h, read-out: DIZ; procedure, shortened: as §1
[18] = system: Escherichia coli; test: Antimicrobial activity against Escherichia coli ATCC 35218 assessed as diameter of inhibition zone at 40 uM after 24 hrs by Kirby -Baur disc diffusion method; assay type: functional; conditions: ATCC 35218, 24 h, read-out: DIZ; procedure, shortened: as §1
[19] = system: Bacillus cereus; test: Antimicrobial activity against Bacillus cereus MTCC 7350 after 24 hrs by broth micro serial dilution method; assay type: functional; conditions: MTCC 7350, 24 h; procedure, shortened: as §2
[20] = system: Pseudomonas aeruginosa; test: Antimicrobial activity against Pseudomonas aeruginosa ATCC 15499 assessed as diameter of inhibition zone at 40 uM after 24 hrs by Kirby -Baur disc diffusion method; assay type: functional; procedure, shortened: as §1
[21] = system: Curvularia lunata; test: Antifungal activity against Curvularia lunata MTCC 581 assessed as zone of inhibition at 80 uM after 48 hrs by disc diffusion method; assay type: functional; conditions: MTCC 581, 48 h, read-out: IZ
Procedure, shortened: (§3)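 Spores from 4-day potato dextrose agar cultures, suspended in sterile water at 1.5 × 10⁵ CFU/mL. 0.2 mL was spread on potato dextrose agar. 5 mm filter-paper discs soaked with test compound were laid on the lawn. Incubation was 48 h at 28 °C, then the inhibition zone was measured in mm. Fluconazole was the positive control and acetone the negative control.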

[22] = system: Mus musculus; test: Antiinflammatory activity in mouse assessed as inhibition of carrageenan-induced increase in paw volume at 200 mg/kg administered 1 hr prior to carrageenan challenge measured after 3 hrs relative to control; assay type: functional
Procedure, shortened: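 Mice were fasted 2 h and placed in groups of five. Controls received saline i.p. Phenylbutazone was given at 100 mg/kg i.p., curcumin at 200 mg/kg i.p., and derivatives at 200 mg/kg. After 1 h, 0.1 mL of 1% carrageenan in saline was injected subplantar into the right hind paw. Paw volume was followed by plethysmometer for 3 h, and % inhibition was calculated as (Vc − Vt)/Vc × 100.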

[23] = system: Curvularia lunata; test: Antifungal activity against Curvularia lunata MTCC 581 assessed as zone of inhibition at 40 uM after 48 hrs by disc diffusion method; assay type: functional; conditions: MTCC 581, 48 h, read-out: IZ; procedure, shortened: as §3
[24] = system: Trichoderma viride; test: Antifungal activity against Trichoderma viride MTCC 1107 assessed as zone of inhibition at 80 uM after 48 hrs by disc diffusion method; assay type: functional; conditions: MTCC 1107, 48 h, read-out: IZ; procedure, shortened: as §3
[25] = system: Curvularia lunata; test: Antifungal activity against Curvularia lunata MTCC 581 after 48 hrs; assay type: functional; conditions: MTCC 581, 48 h
[26] = system: Curvularia lunata; test: Antifungal activity against Curvularia lunata MTCC 581 assessed as zone of inhibition at 20 uM after 48 hrs by disc diffusion method; assay type: functional; conditions: MTCC 581, 48 h, read-out: IZ; procedure, shortened: as §3
[27] = system: HepG2; test: Cytotoxicity against human HepG2 cells after 24 hrs by MTT assay; assay type: functional, cell-based
Procedure, shortened: (§4)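 The MTT assay seeded 5 × 10⁴ cells per well and grew them 24 h in RPMI 1640 with compound at 2.5–200 µM. Medium without cells was the blank and adriamycin the positive control. MTT was added for 4 h at 37 °C, formazan was solubilised, and absorbance was read at 570 nm. IC50 is the concentration that cuts viability 50% against untreated cells.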

[28] = system: HeLa; test: Cytotoxicity against human HeLa cells after 24 hrs by MTT assay; assay type: functional, cell-based; procedure, shortened: as §4
[29] = system: QG-56; test: Cytotoxicity against human QG56 cells after 24 hrs by MTT assay; assay type: functional, cell-based; procedure, shortened: as §4
[30] = system: Aspergillus niger; test: Antifungal activity against Aspergillus niger MTCC 1108 assessed as zone of inhibition at 80 uM after 48 hrs by disc diffusion method; assay type: functional; procedure, shortened: as §3
[31] = system: Trichoderma viride; test: Antifungal activity against Trichoderma viride MTCC 1107 assessed as zone of inhibition at 40 uM after 48 hrs by disc diffusion method; assay type: functional; conditions: MTCC 1107, 48 h, read-out: IZ; procedure, shortened: as §3
[32] = system: HCT-116; test: Cytotoxicity against human HCT116 cells after 24 hrs by MTT assay; assay type: functional, cell-based; procedure, shortened: as §4
[33] = system: Aspergillus flavus; test: Antifungal activity against Aspergillus flavus MTCC 1021 after 48 hrs; assay type: functional
[34] = system: Trichoderma viride; test: Antifungal activity against Trichoderma viride MTCC 1107 assessed as zone of inhibition at 20 uM after 48 hrs by disc diffusion method; assay type: functional; conditions: MTCC 1107, 48 h, read-out: IZ; procedure, shortened: as §3
[35] = system: Aspergillus niger; test: Antifungal activity against Aspergillus niger MTCC 1108 after 48 hrs; assay type: functional
[36] = system: Trichoderma viride; test: Antifungal activity against Trichoderma viride MTCC 1107 after 48 hrs; assay type: functional; conditions: MTCC 1107, 48 h
[37] = system: Aspergillus flavus; test: Antifungal activity against Aspergillus flavus MTCC 1021 assessed as zone of inhibition at 80 uM after 48 hrs by disc diffusion method; assay type: functional; procedure, shortened: as §3
[38] = ATCC 11632, 24 h, read-out: DIZ
[39] = Salmonella enterica, ATCC 23564, 24 h, read-out: DIZ
[40] = ATCC 15499, 24 h, read-out: DIZ
[41] = Salmonella enterica subsp. enterica serovar Typhi

## O=C(O)c1cn(C2CC2)c2cc(N3CCNCC3)c(F)cc2c1=O [CIPROFLOXACIN]
[1]
  zone of inhibition at 80 µM: 36 mm
[2]
  zone of inhibition at 80 µM: 52 mm
[3]
  MIC: 1.25 µM (≈ 0.414 µg/mL)
[4]; [38]
  zone of inhibition at 40 µM: 32 mm
[5]
  zone of inhibition at 20 µM: 29 mm
[6]
  MIC: 1.25 µM (≈ 0.414 µg/mL)
[7]; [38]
  zone of inhibition at 20 µM: 29 mm
[8]; [39]
  zone of inhibition at 20 µM: 37 mm
[9]
  MIC: 1.25 µM (≈ 0.414 µg/mL)
[10]
  MIC: 2.5 µM (≈ 0.828 µg/mL)
[11]
  zone of inhibition at 80 µM: 36 mm
[12]; MTCC 7350, 24 h, read-out: DIZ
  zone of inhibition at 40 µM: 34 mm
[13]; MTCC 7350, 24 h, read-out: DIZ
  zone of inhibition at 20 µM: 32 mm
[14]
  zone of inhibition at 80 µM: 37 mm
[15]; [40]
  zone of inhibition at 20 µM: 31 mm
[16]; [39]
  zone of inhibition at 40 µM: 44 mm
[17]
  zone of inhibition at 80 µM: 38 mm
[18]
  zone of inhibition at 40 µM: 32 mm
[19]
  MIC: 0.63 µM (≈ 0.209 µg/mL)
[20]; [40]
  zone of inhibition at 40 µM: 34 mm

## COc1cc(/C=C/c2nn(-c3ccccc3)c(/C=C/c3ccc(O)c(OC)c3)c2/N=N/c2ccc(S(=O)(=O)Nc3cc(C)on3)cc2)ccc1O
[21]
  zone of inhibition at 80 µM: 13 mm
[1]
  zone of inhibition at 80 µM: 12 mm
[22]
  inhibition in vivo at 200 mg/kg: 25.8%
[2]
  zone of inhibition at 80 µM: 10 mm
[3]
  MIC: > 80 µM
[4]
  diameter of the inhibition zone (DIZ): inactive
[5]
  zone of inhibition at 20 µM: 9 mm
[6]
  MIC: > 80 µM
[7]
  diameter of the inhibition zone (DIZ): inactive
[23]
  zone of inhibition at 40 µM: 11 mm
[24]
  zone of inhibition at 80 µM: 13 mm
[25]
  MIC: 80 µM (≈ 56.4 µg/mL)
[8]; [41]
  diameter of the inhibition zone (DIZ): inactive
[9]
  MIC: > 80 µM
[26]
  zone of inhibition at 20 µM: 9 mm
[27]
  IC50: Not Active
[10]
  MIC: > 80 µM
[11]
  zone of inhibition at 80 µM: 10 mm
[28]
  IC50: 100 µM
[12]
  diameter of the inhibition zone (DIZ): inactive
[13]
  diameter of the inhibition zone (DIZ): inactive
[29]
  IC50: > 100 µM
[14]
  zone of inhibition at 80 µM: 10 mm
[30]
  inhibition zone (IZ): inactive
[31]
  zone of inhibition at 40 µM: 11 mm
[15]
  diameter of the inhibition zone (DIZ): inactive
[32]
  IC50: Not Active
[33]
  MIC: inactive
[16]; [41]
  diameter of the inhibition zone (DIZ): inactive
[17]
  zone of inhibition at 80 µM: 11 mm
[18]
  zone of inhibition at 40 µM: 10 mm
[34]
  zone of inhibition at 20 µM: 9 mm
[19]
  MIC: > 80 µM
[35]
  MIC: inactive
[36]
  MIC: 40 µM (≈ 28.2 µg/mL)
[20]
  diameter of the inhibition zone (DIZ): inactive
[37]
  inhibition zone (IZ): inactive
